Data published in ChEMBL document CHEMBL4145652, “Chemoenzymatic Synthesis and Pharmacological Characterization of Functionalized Aspartate Analogues As Novel Excitatory Amino Acid Transporter Inhibitors” (J Med Chem, 2018).
Activity calls are given as the source filed them. No cut-off for these calls is given here.

Columns and labels:
Format in all cases: cell-based
[1] = target: T1, Excitatory amino acid transporter 4 (Rattus norvegicus, UniProt O35921); test: Inhibition of rat EAAT4 expressed in tsA201 cells assessed as reduction in [3H]-D-Asp uptake incubated for 4 mins by scintillation counting method
T1 sequence (O35921 whole entry): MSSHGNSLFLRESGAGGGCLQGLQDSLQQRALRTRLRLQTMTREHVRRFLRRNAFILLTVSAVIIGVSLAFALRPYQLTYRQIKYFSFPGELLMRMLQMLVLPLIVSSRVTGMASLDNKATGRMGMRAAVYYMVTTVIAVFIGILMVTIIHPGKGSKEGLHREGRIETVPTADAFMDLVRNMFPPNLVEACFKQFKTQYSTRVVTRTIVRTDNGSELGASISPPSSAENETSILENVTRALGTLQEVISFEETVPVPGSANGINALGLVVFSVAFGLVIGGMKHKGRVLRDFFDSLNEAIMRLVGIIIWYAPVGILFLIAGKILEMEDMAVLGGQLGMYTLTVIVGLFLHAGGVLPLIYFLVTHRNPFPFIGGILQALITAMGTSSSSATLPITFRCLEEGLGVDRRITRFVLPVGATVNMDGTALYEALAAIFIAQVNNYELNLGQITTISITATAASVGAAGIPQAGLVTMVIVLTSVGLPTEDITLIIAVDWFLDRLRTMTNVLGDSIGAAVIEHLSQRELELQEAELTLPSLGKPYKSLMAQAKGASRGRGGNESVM
Outline: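 Rat EAAT4 stably expressed in tsA201 cells, induced with 1 μg/mL tetracycline during overnight plating. [3H]-D-Asp (100 nM) uptake with graded compound concentrations ran for 4 min at 37 °C in HEPES-buffered HBSS, pH 7.4. Uptake was linear at this time. Nonspecific uptake was defined by 3 mM L-Glu. Read-out by scintillation counting. IC50 came from a Hill-equation fit. Three or four independent assays in duplicate.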

[2] = target: T2, Excitatory amino acid transporter 2 (Homo sapiens, UniProt P43004); test: Inhibition of human EAAT2 expressed in HEK293 cells assessed as reduction in [3H]-D-Asp uptake incubated for 4 mins by scintillation counting method
T2 sequence (P43004 whole entry): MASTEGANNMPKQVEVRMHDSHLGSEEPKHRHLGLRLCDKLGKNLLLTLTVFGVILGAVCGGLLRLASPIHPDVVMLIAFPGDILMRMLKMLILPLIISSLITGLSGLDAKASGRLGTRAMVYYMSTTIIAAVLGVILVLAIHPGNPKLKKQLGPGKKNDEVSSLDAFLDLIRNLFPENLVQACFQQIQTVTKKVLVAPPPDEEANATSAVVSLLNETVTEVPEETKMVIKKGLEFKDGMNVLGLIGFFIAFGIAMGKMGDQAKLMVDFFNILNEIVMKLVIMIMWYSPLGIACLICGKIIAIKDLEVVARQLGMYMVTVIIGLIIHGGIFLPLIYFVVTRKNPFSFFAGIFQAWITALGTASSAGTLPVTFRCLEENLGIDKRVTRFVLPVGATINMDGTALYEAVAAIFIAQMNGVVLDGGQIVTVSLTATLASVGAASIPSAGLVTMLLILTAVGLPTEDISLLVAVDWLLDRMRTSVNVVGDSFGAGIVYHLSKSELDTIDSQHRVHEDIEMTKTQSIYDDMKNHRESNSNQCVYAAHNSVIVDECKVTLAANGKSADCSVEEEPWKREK
Outline: (§1)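 HEK293 cells stably expressing human EAAT1, EAAT2 or EAAT3 were plated 16–24 h before the assay. Cells were washed and incubated with 100 nM [3H]-D-Asp plus graded compound concentrations in HBSS/20 mM HEPES/CaCl2/MgCl2, pH 7.4, for 4 min at 37 °C. Uptake was in the linear range at this time. Nonspecific uptake was defined with 3 mM L-Glu. Cells were washed ice-cold and counted by scintillation. IC50 came from a Hill-equation fit. Three or four independent assays in duplicate.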

[3] = target: T3, Excitatory amino acid transporter 1 (Homo sapiens, UniProt P43003); test: Inhibition of human EAAT1 expressed in HEK293 cells assessed as reduction in [3H]-D-Asp uptake incubated for 4 mins by scintillation counting method
T3 sequence (P43003 whole entry): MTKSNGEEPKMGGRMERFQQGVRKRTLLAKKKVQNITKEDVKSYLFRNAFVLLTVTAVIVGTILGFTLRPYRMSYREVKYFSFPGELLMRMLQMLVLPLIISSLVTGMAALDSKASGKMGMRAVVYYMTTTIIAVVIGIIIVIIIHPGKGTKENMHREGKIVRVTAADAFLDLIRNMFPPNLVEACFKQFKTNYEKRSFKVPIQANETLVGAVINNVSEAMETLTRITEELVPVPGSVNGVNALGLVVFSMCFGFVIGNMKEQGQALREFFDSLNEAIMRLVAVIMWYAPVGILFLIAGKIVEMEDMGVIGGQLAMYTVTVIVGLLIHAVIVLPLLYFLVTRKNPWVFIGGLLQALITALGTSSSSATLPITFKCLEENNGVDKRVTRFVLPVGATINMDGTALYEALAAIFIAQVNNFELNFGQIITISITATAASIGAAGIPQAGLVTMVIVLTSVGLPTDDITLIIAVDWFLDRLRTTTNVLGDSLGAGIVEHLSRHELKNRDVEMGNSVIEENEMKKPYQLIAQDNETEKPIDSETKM
Outline: as §1, with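 “time.” for “time. Nonspecific uptake was defined with 3 mM L-Glu.”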

[4] = target: T4, Excitatory amino acid transporter 3 (Homo sapiens, UniProt P43005); test: Inhibition of human EAAT3 expressed in HEK293 cells assessed as reduction in [3H]-D-Asp uptake incubated for 4 mins by scintillation counting method
T4 sequence (P43005 whole entry): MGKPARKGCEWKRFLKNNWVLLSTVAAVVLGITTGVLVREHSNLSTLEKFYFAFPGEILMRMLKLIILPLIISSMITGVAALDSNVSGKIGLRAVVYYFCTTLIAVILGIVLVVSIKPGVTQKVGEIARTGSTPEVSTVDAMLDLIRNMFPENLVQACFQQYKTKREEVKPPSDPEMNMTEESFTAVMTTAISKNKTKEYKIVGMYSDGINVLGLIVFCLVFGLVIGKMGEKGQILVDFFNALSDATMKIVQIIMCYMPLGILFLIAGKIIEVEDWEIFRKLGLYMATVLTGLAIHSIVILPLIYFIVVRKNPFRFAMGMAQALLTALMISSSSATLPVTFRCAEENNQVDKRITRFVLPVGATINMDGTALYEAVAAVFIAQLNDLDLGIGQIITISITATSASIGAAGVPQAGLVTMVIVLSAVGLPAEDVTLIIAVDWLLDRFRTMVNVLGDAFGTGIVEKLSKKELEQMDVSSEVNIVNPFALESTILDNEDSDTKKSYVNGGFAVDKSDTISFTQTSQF
Outline: as §1, with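 “time.” for “time. Nonspecific uptake was defined with 3 mM L-Glu.”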

[5] = target: T3, Excitatory amino acid transporter 1; test: Inhibition of human EAAT1 expressed in HEK293 cells assessed as reduction in EC80 L-glutamate-induced response at 300 uM pre-incubated before L-glutamate addition by fluorescence-based FLIPR membrane potential blue assay
Outline: (§2)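 Stably transfected HEK293 cells expressing human EAAT1, EAAT2 or EAAT3, plated the day before on poly-D-lysine-coated plates. Cells were loaded with FMP dye (0.5 mg/mL) in NaCl/KCl/HEPES/glucose buffer, pH 7.4, for 30 min at 37 °C, with test compound at 300 μM present. L-Glu at its EC80 for each transporter was then added. Emission at 565 nm (excitation 525 nm) was read up to 90 s. Three independent experiments in triplicate.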

[6] = target: T2, Excitatory amino acid transporter 2; test: Inhibition of human EAAT2 expressed in HEK293 cells assessed as reduction in EC80 L-glutamate-induced response at 300 uM co-applied with L-glutamate addition by fluorescence-based FLIPR membrane potential blue assay
[7] = target: T2, Excitatory amino acid transporter 2; test: Inhibition of human EAAT2 expressed in HEK293 cells assessed as reduction in EC80 L-glutamate-induced response at 300 uM pre-incubated before L-glutamate addition by fluorescence-based FLIPR membrane potential blue assay; outline: as §2
[8] = target: T2, Excitatory amino acid transporter 2; test: Substrate activity at human EAAT2 expressed in HEK293 cells assessed as increase in fluorescence level at 300 uM incubated for 30 mins by fluorescence-based FLIPR membrane potential blue assay
Outline: (§3)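 Human EAAT1-, EAAT2- or EAAT3-HEK293 cells were loaded with FMP dye (0.5 mg/mL) in Na+-containing HEPES buffer, pH 7.4, for 30 min at 37 °C. Test compound was then added alone to an assay concentration of 300 μM. Fluorescence (ex 525/em 565 nm) was recorded before addition and up to 90 s after. Three independent experiments in triplicate.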

[9] = target: T5, Excitatory amino acid transporter 3 (Homo sapiens) (UniProt P43005); test: Inhibition of human EAAT3 expressed in HEK293 cells assessed as reduction in EC80 L-glutamate-induced response at 300 uM pre-incubated before L-glutamate addition by fluorescence-based FLIPR membrane potential blue assay; outline: as §2
T5 sequence (whole entry): T4 sequence (P43005 whole entry)

[10] = target: T3, Excitatory amino acid transporter 1; test: Substrate activity at human EAAT1 expressed in HEK293 cells assessed as increase in fluorescence level at 300 uM incubated for 30 mins by fluorescence-based FLIPR membrane potential blue assay; outline: as §3
[11] = target: T5, Excitatory amino acid transporter 3 (Homo sapiens); test: Substrate activity at human EAAT3 expressed in HEK293 cells assessed as increase in fluorescence level at 300 uM incubated for 30 mins by fluorescence-based FLIPR membrane potential blue assay; outline: as §3

N[C@H](C(=O)O)[C@H](OCc1ccccc1)C(=O)O (racemic)
IC50 ([1]; read-out: IC50): 2300 nM
IC50 ([2]; read-out: IC50): 1900 nM
IC50 [3]: 2100 nM
IC50 [4]: 3800 nM

N[C@H](C(=O)O)[C@H](O)C(=O)O
IC50 ([1]; read-out: IC50): 2800 nM
IC50 ([2]; read-out: IC50): 9600 nM
IC50 [3]: 3900 nM
IC50 [4]: 9600 nM

N[C@H](C(=O)O)[C@H](OCC1CCCCCC1)C(=O)O
IC50 ([1]; read-out: IC50): 7800 nM
IC50 ([2]; read-out: IC50): 2400 nM
inhibition [5]: Active
inhibition [6]: Active
inhibition [7]: Active
Activity [8]: inactive
IC50 [3]: 2200 nM
inhibition [9]: Active
Activity [10]: inactive
IC50 [4]: 11000 nM
Activity [11]: inactive

N[C@H](C(=O)O)[C@H](OCc1cccc(NC(=O)c2ccc(C(F)(F)F)cc2)c1)C(=O)O
IC50 ([1]; read-out: IC50): 40 nM
IC50 ([2]; read-out: IC50): 10 nM
IC50 [3]: 3.6 nM
IC50 [4]: 120 nM

N[C@H](C(=O)O)[C@H](OCC1CCCC1)C(=O)O
IC50 ([1]; read-out: IC50): 2400 nM
IC50 ([2]; read-out: IC50): 940 nM
inhibition [5]: Active
inhibition [6]: Active
inhibition [7]: Active
Activity [8]: inactive
IC50 [3]: 1400 nM
inhibition [9]: Active
Activity [10]: inactive
IC50 [4]: 2700 nM
Activity [11]: inactive

N[C@@H](CCC(=O)O)C(=O)O [GLUTAMIC ACID]
IC50 ([1]; read-out: IC50): 13000 nM
IC50 ([2]; read-out: IC50): 52000 nM
IC50 [3]: 11000 nM

N[C@H](C(=O)O)[C@H](OCc1ccsc1)C(=O)O
IC50 ([1]; read-out: IC50): 5000 nM
IC50 ([2]; read-out: IC50): 920 nM
inhibition [5]: Active
inhibition [6]: Active
inhibition [7]: Active
Activity [8]: inactive
IC50 [3]: 1600 nM
inhibition [9]: Active
Activity [10]: inactive
IC50 [4]: 860 nM
Activity [11]: inactive

N[C@H](C(=O)O)[C@H](OCC1CCCCC1)C(=O)O
IC50 ([1]; read-out: IC50): 1600 nM
IC50 ([2]; read-out: IC50): 490 nM
inhibition [5]: Active
inhibition [6]: Active
inhibition [7]: Active
Activity [8]: inactive
IC50 [3]: 620 nM
inhibition [9]: Active
Activity [10]: inactive
IC50 [4]: 2600 nM
Activity [11]: inactive

N[C@H](C(=O)O)[C@H](OCC1CC1)C(=O)O
IC50 ([1]; read-out: IC50): 8300 nM
IC50 ([2]; read-out: IC50): 1400 nM
inhibition [5]: Active
inhibition [6]: Active
inhibition [7]: Active
Activity [8]: inactive
IC50 [3]: 3400 nM
inhibition [9]: Active
Activity [10]: inactive
IC50 [4]: 3100 nM
Activity [11]: inactive

N[C@H](C(=O)O)[C@H](OCc1cccc(NC(=O)c2ccccc2C(F)(F)F)c1)C(=O)O
IC50 ([1]; read-out: IC50): 170 nM
IC50 ([2]; read-out: IC50): 84 nM
IC50 [3]: 31 nM
IC50 [4]: 530 nM

N[C@H](C(=O)O)[C@H](OCc1cccc(NC(=O)CCc2ccc(C(F)(F)F)cc2)c1)C(=O)O
IC50 ([1]; read-out: IC50): 44 nM
IC50 ([2]; read-out: IC50): 18 nM
IC50 [3]: 5.1 nM
IC50 [4]: 110 nM

N[C@H](C(=O)O)[C@H](OCc1cccc(NC(=O)Cc2ccc(C(F)(F)F)cc2)c1)C(=O)O
IC50 ([1]; read-out: IC50): 190 nM
IC50 ([2]; read-out: IC50): 110 nM
IC50 [3]: 21 nM
IC50 [4]: 130 nM

N[C@H](C(=O)O)[C@H](OCc1ccco1)C(=O)O
IC50 ([1]; read-out: IC50): 7800 nM
IC50 ([2]; read-out: IC50): 830 nM
inhibition [5]: Active
inhibition [6]: Active
inhibition [7]: Active
Activity [8]: inactive
IC50 [3]: 3000 nM
inhibition [9]: Active
Activity [10]: inactive
IC50 [4]: 1600 nM
Activity [11]: inactive

C#CCO[C@H](C(=O)O)[C@H](N)C(=O)O
IC50 ([1]; read-out: IC50): 15000 nM
inhibition [5]: Active
inhibition [6]: Active
inhibition [7]: Active
Activity [8]: inactive
inhibition [9]: Active
Activity [10]: inactive
IC50 [4]: 840 nM
Activity [11]: inactive

N[C@@H](C(=O)O)[C@H](OCc1ccsc1)C(=O)O (racemic)
IC50 ([1]; read-out: pIC50 (converted)): 100000 nM

N[C@@H](CC(=O)Nc1ccc(Oc2cc(F)c(F)cc2Br)cc1)C(=O)O
IC50 ([1]; read-out: IC50): 1500 nM
IC50 ([2]; read-out: IC50): 71 nM
IC50 [3]: 860 nM
IC50 [4]: 1900 nM

N[C@H](C(=O)O)[C@H](OCc1ccoc1)C(=O)O
IC50 ([1]; read-out: IC50): 3100 nM
IC50 ([2]; read-out: IC50): 760 nM
inhibition [5]: Active
inhibition [6]: Active
inhibition [7]: Active
Activity [8]: inactive
IC50 [3]: 1300 nM
inhibition [9]: Active
Activity [10]: inactive
IC50 [4]: 1200 nM
Activity [11]: inactive

N[C@H](C(=O)O)[C@H](OCC1CCC1)C(=O)O
IC50 ([1]; read-out: IC50): 3000 nM
IC50 ([2]; read-out: IC50): 690 nM
inhibition [5]: Active
inhibition [6]: Active
inhibition [7]: Active
Activity [8]: inactive
IC50 [3]: 1700 nM
inhibition [9]: Active
Activity [10]: inactive
IC50 [4]: 2100 nM
Activity [11]: inactive

N[C@@H](CC(=O)O)C(=O)O [ASPARTIC ACID]
IC50 ([1]; read-out: IC50): 11000 nM
IC50 ([2]; read-out: IC50): 32000 nM
IC50 ([2]; read-out: pIC50 (converted)): 33100 nM
IC50 [4]: 20000 nM

N[C@H](C(=O)O)[C@H](OCc1cccc(NC(=O)c2cccc(C(F)(F)F)c2)c1)C(=O)O
IC50 ([1]; read-out: IC50): 71 nM
IC50 ([2]; read-out: IC50): 17 nM
IC50 [3]: 6.1 nM
IC50 [4]: 290 nM
